Laboratory results from ChEMBL document CHEMBL1136621 (Bioorg Med Chem Lett, 2003).
Each block holds one compound with its values, some of them ahead of it.

Key:
[1] = target: T1, Cocaine esterase (Homo sapiens, UniProt O00748); experiment: Susceptibility to carboxylesterase in human intestine at a concentration 2.5 mM; assay type: tissue-based; details: 2500 µM
T1 sequence (O00748 whole entry): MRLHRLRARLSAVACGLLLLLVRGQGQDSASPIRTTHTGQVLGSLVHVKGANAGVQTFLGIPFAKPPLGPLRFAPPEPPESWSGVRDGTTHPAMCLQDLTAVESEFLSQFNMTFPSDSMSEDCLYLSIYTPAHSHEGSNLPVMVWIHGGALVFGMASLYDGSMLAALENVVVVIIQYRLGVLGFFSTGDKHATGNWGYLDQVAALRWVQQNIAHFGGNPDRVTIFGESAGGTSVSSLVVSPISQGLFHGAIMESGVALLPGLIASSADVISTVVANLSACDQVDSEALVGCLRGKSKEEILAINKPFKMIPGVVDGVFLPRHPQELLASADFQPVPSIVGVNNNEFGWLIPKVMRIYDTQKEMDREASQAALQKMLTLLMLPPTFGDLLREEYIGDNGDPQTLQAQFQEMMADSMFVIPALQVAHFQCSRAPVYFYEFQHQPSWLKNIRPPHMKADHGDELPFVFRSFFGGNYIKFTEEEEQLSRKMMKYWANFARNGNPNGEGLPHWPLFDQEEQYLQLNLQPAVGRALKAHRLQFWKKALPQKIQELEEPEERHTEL
Method in brief: (§1)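 Crude enzyme extracts from human liver and intestine; substrate at 2.5 mM. Conversion rate expressed as nmol/mg protein/h. L/I is the ratio of the liver rate to the intestine rate.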

[2] = target: T1, Cocaine esterase; experiment: Susceptibility to carboxylesterase in human liver at a concentration 2.5 mM; assay type: tissue-based; details: 2500 µM; method in brief: as §1
[3] = tested on: carboxylesterase (Homo sapiens); experiment: Relative susceptibility to human carboxylesterase in liver and intestine (L/I ratio)
[4] = target: T2, Dihydropyrimidine dehydrogenase [NADP(+)] (Homo sapiens, UniProt Q12882); experiment: Inhibitory activity against dihydropyrimidine dehydrogenase (DPD)
T2 sequence (Q12882 whole entry): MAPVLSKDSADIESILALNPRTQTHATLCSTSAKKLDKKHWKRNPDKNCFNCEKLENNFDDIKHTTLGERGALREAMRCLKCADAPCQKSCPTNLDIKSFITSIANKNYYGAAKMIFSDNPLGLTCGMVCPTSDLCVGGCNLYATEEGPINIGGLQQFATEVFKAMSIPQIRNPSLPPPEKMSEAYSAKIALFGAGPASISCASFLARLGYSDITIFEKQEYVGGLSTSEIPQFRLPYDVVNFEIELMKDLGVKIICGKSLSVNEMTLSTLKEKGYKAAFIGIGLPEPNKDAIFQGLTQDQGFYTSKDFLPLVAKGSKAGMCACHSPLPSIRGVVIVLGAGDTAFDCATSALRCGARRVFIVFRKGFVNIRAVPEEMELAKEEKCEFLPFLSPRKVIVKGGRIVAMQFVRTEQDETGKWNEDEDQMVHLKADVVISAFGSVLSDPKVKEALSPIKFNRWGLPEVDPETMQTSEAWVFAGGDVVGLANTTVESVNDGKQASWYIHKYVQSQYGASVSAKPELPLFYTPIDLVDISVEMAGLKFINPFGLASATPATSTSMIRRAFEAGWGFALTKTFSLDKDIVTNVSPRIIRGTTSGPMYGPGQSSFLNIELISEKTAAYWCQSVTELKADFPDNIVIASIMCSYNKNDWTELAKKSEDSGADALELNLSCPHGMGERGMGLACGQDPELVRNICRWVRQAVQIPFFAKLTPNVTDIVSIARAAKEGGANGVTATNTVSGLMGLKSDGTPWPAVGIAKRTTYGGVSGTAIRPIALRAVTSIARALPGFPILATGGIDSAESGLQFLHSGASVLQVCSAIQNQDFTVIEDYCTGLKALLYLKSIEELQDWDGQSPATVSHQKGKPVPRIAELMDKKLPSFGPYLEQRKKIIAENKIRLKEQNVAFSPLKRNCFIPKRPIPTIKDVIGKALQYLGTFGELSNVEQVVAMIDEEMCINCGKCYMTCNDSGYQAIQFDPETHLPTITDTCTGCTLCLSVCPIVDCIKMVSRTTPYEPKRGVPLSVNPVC

[5] = target: Cytidine deaminase (Homo sapiens) (UniProt P32320); experiment: Susceptibility to Cyd deaminase at a substrate concentration of 2.0 mM
Chain of Cytidine deaminase (Homo sapiens) (P32320 whole entry): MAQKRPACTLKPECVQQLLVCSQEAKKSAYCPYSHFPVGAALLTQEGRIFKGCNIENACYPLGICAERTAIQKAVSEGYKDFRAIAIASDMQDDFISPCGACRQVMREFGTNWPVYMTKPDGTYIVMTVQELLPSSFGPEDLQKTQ

[6] = target: T3, Thymidine phosphorylase (Homo sapiens) (UniProt P19971); experiment: Susceptibility to thymidine phosphorylase (ThdPase) at a substrate concentration of 1.0 mM
T3 sequence (whole entry): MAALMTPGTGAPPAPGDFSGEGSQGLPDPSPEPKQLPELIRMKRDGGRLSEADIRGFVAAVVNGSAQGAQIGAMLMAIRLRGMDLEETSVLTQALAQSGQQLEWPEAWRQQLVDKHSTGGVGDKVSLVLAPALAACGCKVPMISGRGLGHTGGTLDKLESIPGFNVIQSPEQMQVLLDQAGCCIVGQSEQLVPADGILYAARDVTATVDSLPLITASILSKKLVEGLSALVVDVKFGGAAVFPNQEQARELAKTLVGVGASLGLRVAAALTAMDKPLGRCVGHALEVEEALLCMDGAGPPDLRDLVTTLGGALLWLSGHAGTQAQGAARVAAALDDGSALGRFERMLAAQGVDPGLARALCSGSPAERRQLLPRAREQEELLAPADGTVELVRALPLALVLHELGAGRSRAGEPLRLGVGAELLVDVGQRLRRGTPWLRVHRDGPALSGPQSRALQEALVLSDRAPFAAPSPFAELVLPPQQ

[7] = tested on: Mus musculus; experiment: Tumour concentration of 5-FU in HT-3 (human cervical cancer) xenograft mice at 1.38 mg/kg oral dose co-administered with 135 mg/kg Capecitabine; assay type: functional
[8] = Ratio of tumor and plasma 5-FU concentration in HT-3 (human cervical cancer) xenograft mice on co-administration with Capecitabine; assay type: functional
[9] = Stability at pH 2.0-7.4 determined 2 hours after treatment; assay type: physicochemical; details: buffer, read-out: Stability
Method in brief: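 Compound held in aqueous solution at pH 2.0–7.4 for 2 h at 37 °C. Stability reported as the percentage of compound remaining.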

[10] = Stability in serum determined 1 hour after treatment; assay type: ADME, cell-free; details: read-out: Stability
Method in brief: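 Compound incubated in serum; stability reported as the percentage remaining after 1 h.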

[11] = organism: Homo sapiens; experiment: Susceptibility to human liver enzyme at a concentration 2.5 mM; assay type: functional; method in brief: as §1
[12] = organism: Homo sapiens; experiment: Susceptibility to human intestine enzyme at a concentration 2.5 mM; assay type: functional; method in brief: as §1
[13] = tested on: Mus musculus; experiment: Plasma concentration of 5-FU in HT-3 (human cervical cancer) xenograft mice at 33.7 mg/kg oral dose co-administered with 135 mg/kg Capecitabine; assay type: functional, organism-based
[14] = tested on: Mus musculus; experiment: Tumour concentration of 5-FU in HT-3 (human cervical cancer) xenograft mice at 33.7 mg/kg oral dose co-administered with 135 mg/kg Capecitabine; assay type: functional
[15] = tested on: Lung carcinoma cell line; experiment: Antitumor activity in human lung carcinoma; assay type: functional
[16] = tested on: Mus musculus; experiment: Plasma concentration of 5-FU in HT-3 (human cervical cancer) xenograft mice at 135 mg/kg oral dose; assay type: functional, organism-based; set-up: dose 135 mg/kg
[17] = tested on: Mus musculus; experiment: Tumour concentration of 5-FU in HT-3 (human cervical cancer) xenograft mice at 135 mg/kg oral dose; assay type: functional

SMILES: C=Cc1cn([C@@H]2O[C@H](C)[C@@H](O)[C@H]2O)c(=O)nc1NC(=O)OCCCCC
- Susceptibility [1]: < 5 nmol/mg protein/h
- Susceptibility [2]: 110 nmol/mg protein/h
- Susceptibilty Ratio (Liver/Intestine) [3]: > 22

SMILES: CCCCCOC(=O)Nc1nc(=O)n([C@@H]2O[C@H](C)[C@@H](O)[C@H]2O)cc1I
- Susceptibility [1]: 18 nmol/mg protein/h
- Susceptibility [2]: 90 nmol/mg protein/h
- Susceptibilty Ratio (Liver/Intestine) [3]: 5

SMILES: C[C@H]1O[C@@H](n2cc(I)c(N)nc2=O)[C@H](O)[C@@H]1O
- Relative susceptibility [5]: 0.33

SMILES: C=Cc1cn([C@@H]2O[C@H](C)[C@@H](O)[C@H]2O)c(=O)nc1N
- Relative susceptibility [5]: 0.14

SMILES: C[C@H]1O[C@@H](n2cc(F)c(N)nc2=O)[C@H](O)[C@@H]1O
- Relative susceptibility [5]: 1

SMILES: C=Cc1cnc(O)nc1O
- IC50 [4]: 0.089 µM
- Tumour_[5-FU] [7]: 12 nmol/g
- Ratio_tumour/plasma [8]: 3.8

SMILES: C=Cc1cn([C@@H]2O[C@H](C)[C@@H](OC(C)=O)[C@H]2OC(C)=O)c(=O)nc1N
- remaining at 2 h [9]: 100%
- remaining at 1 h [10]: 61%
- Susceptibility [11]: 130 nmol/mg protein/h
- Susceptibility [12]: 28 nmol/mg protein/h
- Plasma [5-FU] [13]: 1 nmol/mL
- Tumour_[5-FU] [14]: 13 nmol/g
- Ratio_tumour/plasma [8]: 13

SMILES: Oc1ncc(/C=C/c2ccccc2)c(O)n1
- IC50 [4]: 0.043 µM

SMILES: CCCCCOC(=O)Nc1nc(=O)n([C@@H]2O[C@H](C)[C@@H](O)[C@H]2O)cc1F [CAPECITABINE]
- Susceptibility [1]: 5.3 nmol/mg protein/h
- Susceptibility [2]: 79 nmol/mg protein/h
- Activity [15]: 377 mg/kg
- Plasma [5-FU] [16]: 0.62 nmol/mL
- Tumour_[5-FU] [17]: 3.5 nmol/g

Other lines, results leading:

- IC50 [4]: 0.2 µM
SMILES: N#Cc1c[nH]c(=O)[nH]c1=O

- Relative susceptibility [6]: 2.3
SMILES: C[C@H]1O[C@@H](n2cc(I)c(=O)[nH]c2=O)[C@H](O)C1O (single isomer, unassigned)

- Relative susceptibility [6]: < 0.01
SMILES: C[C@H]1O[C@@H](n2cc(Cc3cccc(OCc4ccccc4)c3)c(=O)[nH]c2=O)[C@H](O)C1O (single isomer, unassigned)

- Relative susceptibility [6]: 0.2
SMILES: C=Cc1cn([C@@H]2O[C@H](C)C(O)[C@H]2O)c(=O)[nH]c1=O (single isomer, unassigned)

- Relative susceptibility [6]: 5
SMILES: C#Cc1cn([C@@H]2O[C@H](C)C(O)[C@H]2O)c(=O)[nH]c1=O (single isomer, unassigned)

- Relative susceptibility [6]: 1
SMILES: C[C@H]1O[C@@H](n2cc(F)c(=O)[nH]c2=O)[C@H](O)C1O (single isomer, unassigned)

- Relative susceptibility [5]: 0.034
SMILES: C#Cc1cn([C@@H]2O[C@H](C)[C@@H](O)[C@H]2O)c(=O)nc1N

- IC50 [4]: 0.014 µM
SMILES: C#Cc1c[nH]c(=O)[nH]c1=O

- Relative susceptibility [6]: < 0.01
SMILES: C[C@H]1O[C@@H](n2cc(C#N)c(=O)[nH]c2=O)[C@H](O)C1O (single isomer, unassigned)

- Relative susceptibility [6]: < 0.01
SMILES: C[C@H]1O[C@@H](n2cc(/C=C/c3ccccc3)c(=O)[nH]c2=O)[C@H](O)C1O (single isomer, unassigned)

- IC50 [4]: 0.097 µM
SMILES: O=c1[nH]cc(Cc2cccc(OCc3ccccc3)c2)c(=O)[nH]1

- IC50 [4]: 0.22 µM
SMILES: O=c1[nH]cc(I)c(=O)[nH]1
